Reference: ChEMBL document CHEMBL2331205, “Anti-hepatitis B virus and anti-cancer activities of novel isoflavone analogs” (Eur J Med Chem, 2013)

Legend:
A549 [1] = assay: Growth inhibition of human A549 cells after 48 hrs by MTT assay; type: functional, cell-based; details: A549, 48 h
How it was run: (§1)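 Cells seeded at 8000/well, treated 24 h later in duplicate with a range of concentrations (DMSO stock 10 g/L diluted in fresh medium), 48 h at 37 °C, 5% CO2. MTT (5 mg/ml in PBS) added for 4 h, formazan dissolved in DMSO, absorbance read at 570 nm. IC50 is the concentration giving 50% survival.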

HeLa = assay: Growth inhibition of human HeLa cells after 48 hrs by MTT assay; type: functional, cell-based; how it was run: as §1
[2] = Growth inhibition of human QGY7701 cells after 48 hrs by MTT assay; type: functional; details: QGY7701, 48 h; how it was run: as §1
Huh-7 [3] = assay: Growth inhibition of human HuH7 cells after 48 hrs by MTT assay; type: functional, cell-based; details: Huh-7, 48 h; how it was run: as §1
[4] = Growth inhibition of human L02 cells after 48 hrs by MTT assay; type: functional, cell-based; details: L02, 48 h; how it was run: as §1
[5] = Selectivity index, ratio of CC50 for human HepG2(2.2.15) cells to IC50 for HBV infected in human HepG2(2.2.15) cells assessed as inhibition of viral replication; type: functional
How it was run: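 Selectivity index calculated as CC50 in HepG2 2.2.15 cells (MTT, 9-day exposure) divided by IC50 for HBV DNA reduction measured by fluorescence PCR after 9 days.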

[6] = Selectivity index, ratio of CC50 for human HepG2(2.2.15) cells to IC50 for HBV infected in human HepG2(2.2.15) cells assessed as inhibition of HBeAg production; type: functional
How it was run: (§2)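 Selectivity index calculated as CC50 in HepG2 2.2.15 cells (MTT, 9-day exposure) divided by IC50 for HBeAg or HBsAg reduction (ELISA of 9-day supernatants).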

[7] = Selectivity index, ratio of CC50 for human HepG2(2.2.15) cells to IC50 for HBV infected in human HepG2(2.2.15) cells assessed as inhibition of HBsAg production; type: functional; how it was run: as §2
[8] = Cytotoxicity against human HepG2(2.2.15) cells compound treated for 48 hrs followed by incubation for 9 days by MTT assay; type: cell-based
How it was run: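 HepG2 2.2.15 cells kept 48 h in plates before adding compounds (DMSO stocks serially diluted in medium), then incubated at 37 °C for 9 days. Media-only wells as blank. MTT (5 g/L) added 4 h before lysis in 10% SDS/50% DMF, pH 7.2; OD at 570 nm gives percent cell death; CC50 derived.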

Hepatitis B virus [9] = assay: Antiviral activity against HBV infected in human HepG2(2.2.15) cells assessed as inhibition of viral replication after 9 days by fluorescence PCR method; type: functional, organism-based; details: HepG2 2.2.15, 216 h
How it was run: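 HepG2 2.2.15 cells given a range of compound concentrations for nine days; HBV DNA quantified by fluorescence PCR. IC50 taken as the concentration giving 50% inhibition of HBV DNA replication.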

Hepatitis B virus [10] = assay: Antiviral activity against HBV infected in human HepG2(2.2.15) cells assessed as inhibition of HBeAg production after 9 days by ELISA; type: functional, organism-based; details: HepG2 2.2.15, 216 h
How it was run: (§3)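 HepG2 2.2.15 cells (HBV-producing) given a range of compound concentrations for nine days; culture supernatants collected and HBsAg or HBeAg levels measured by ELISA. IC50 taken as the concentration giving 50% inhibition of antigen level.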

Hepatitis B virus [11] = assay: Antiviral activity against HBV infected in human HepG2(2.2.15) cells assessed as inhibition of HBsAg production after 9 days by ELISA; type: functional, organism-based; details: HepG2 2.2.15, 216 h; how it was run: as §3
Huh-7 [12] = assay: Ratio of 5-Fu IC50 to compound IC50 for human HuH7 cells after 48 hrs by MTT assay; type: functional
A549 [13] = assay: Ratio of 5-Fu IC50 to compound IC50 for human A549 cells after 48 hrs by MTT assay; type: functional

Structure (SMILES) | IC50 (A549 [1]) [µM] | IC50 (HeLa) [µM] | IC50 [2] [µM] | IC50 (Huh-7 [3]) [µM] | IC50 [4] [µM] | Ratio CC50/IC50 [5] | Ratio CC50/IC50 [6] | Ratio CC50/IC50 [7] | CC50 at 48 h [8] [µM] | IC50 (Hepatitis B virus [9]) [µM] | IC50 (Hepatitis B virus [10]) [µM] | IC50 (Hepatitis B virus [11]) [µM] | Ratio IC50 (Huh-7 [12]) | Ratio IC50 (A549 [13])
COc1ccc2c(=O)c(/C=C/C(=O)NCc3ccc(F)cc3F)coc2c1 | 13.3 | > 100 | > 100 | > 100 | > 200 | 2.14 | 5.35 | 5.55 | 79.2 | 37 | 14.8 | 14.3 |  | 
COc1ccc2c(=O)c(/C=C/C(=O)Nc3ccc(Cl)cc3)coc2c1 | > 100 | > 100 | > 100 | 37.1 | > 200 | 4.03 | 12.97 | 2.96 | 272 | 67.5 | 20.9 | 91.7 |  | 
COc1ccc(CNC(=O)/C=C/c2coc3cc(O)ccc3c2=O)cc1 | > 100 | > 100 | 10 | 8.43 | > 200 | 152.76 | 306.82 | 70.25 | 718 | 4.7 | 2.34 | 10.2 |  | 
O=C(/C=C/c1coc2cc(O)ccc2c1=O)Nc1ccccc1 | 24.4 | 9.7 | 17.9 | 3.88 | > 200 | 28.29 | 61.12 | 18.02 | 821 | 29 | 13.4 | 45.5 | 4 | 
COc1ccc(CNC(=O)/C=C/c2coc3cc(OC)ccc3c2=O)cc1 | 22.5 | > 100 | 15.7 | 7.57 | > 200 | 1.77 | 2.98 | 3.08 | 43 | 24.3 | 14.4 | 14 |  | 
O=C(/C=C/c1coc2cc(O)ccc2c1=O)NCCc1ccc(F)cc1 | 6.84 | > 100 | > 100 | > 100 | > 200 |  | 6.64 | 7.03 | 102 | > 100 | 15.4 | 14.6 |  | 
Cc1ccc(CNC(=O)/C=C/c2coc3cc(O)ccc3c2=O)cc1 | 17.4 | > 100 | 24.9 | > 100 | > 200 | 35.31 | 26.16 | 30.27 | 501 | 14.2 | 19.1 | 16.5 |  | 
O=C(/C=C/c1coc2cc(O)ccc2c1=O)NCc1ccc(F)cc1F | 6.61 | > 100 | > 100 | > 100 | > 200 | 20.16 | 38.05 | 32.34 | 470 | 23.3 | 12.3 | 14.5 |  | 
COc1ccc2c(=O)c(/C=C/C(=O)Nc3ccccc3)coc2c1 | 51 | > 100 | 14 | 9.05 | > 200 |  | 30.85 | 32.7 | 523 | > 100 | 16.9 | 16 |  | 
COc1ccc2c(=O)c(/C=C/C(=O)Nc3cccc(Cl)c3)coc2c1 | 0.47 | 11.8 | > 100 | > 100 | > 200 |  |  |  | 1100 | > 100 | > 100 | > 100 |  | 12
